From PubChem BioAssay
Sampled rows, rich in hits. Any-hit rate of the full collection: about 1.8%.
CHRM5 PAM = CHRM5 positive allosteric modulation. AID 624038. 0.3% of 360,000 active. CHO-K1 hM5, Fluo-8 calcium, ACh EC20 PAM; 0% = ACh EC20, 100% = ACh EC100. activation, % at 3 µM;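 active means activation above the run cutoff, the mean activation of all test compounds plus 3 SD, cut at about 18% in these data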
Target sequence (P08912 whole entry, looked up): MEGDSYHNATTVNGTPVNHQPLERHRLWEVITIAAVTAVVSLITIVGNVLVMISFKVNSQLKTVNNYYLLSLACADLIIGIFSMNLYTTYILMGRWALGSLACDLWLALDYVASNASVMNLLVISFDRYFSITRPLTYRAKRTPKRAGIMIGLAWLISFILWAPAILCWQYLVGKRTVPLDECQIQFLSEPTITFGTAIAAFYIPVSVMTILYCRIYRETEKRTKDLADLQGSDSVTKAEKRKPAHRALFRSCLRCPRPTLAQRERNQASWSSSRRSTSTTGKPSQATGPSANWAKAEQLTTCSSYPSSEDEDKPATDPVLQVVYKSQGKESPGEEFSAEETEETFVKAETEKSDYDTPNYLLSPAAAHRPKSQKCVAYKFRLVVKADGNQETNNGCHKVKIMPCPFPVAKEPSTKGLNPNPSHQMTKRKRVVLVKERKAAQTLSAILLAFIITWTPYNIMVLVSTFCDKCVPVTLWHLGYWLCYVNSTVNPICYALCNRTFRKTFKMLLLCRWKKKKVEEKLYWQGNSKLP
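Test system: CHO-K1 hM5 cells / Doses: single-point, 3 µM nominal / Times: Post-acetylcholine fluorescence recording 140 s / Technique: Fluo-8 calcium fluorescence / Measure: Max/basal fluorescence ratio as % of EC20–EC100 ACh window / Benchmarks: low control EC20 acetylcholine (0%), high control EC100 acetylcholine (100%) / Replicates: one well per compound, no replicates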
M5 antag = CHRM5 antagonism in calcium assay; P08912; CHO-hM5 cells, Fluo-8 calcium fluorescence, ACh EC80; inhibition, % at 3 µM; 0.59% of 360,000 active;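 active means inhibition above a per-plate cutoff, the mean of that plate's test compounds plus 3 SD, cut at about 27% in these data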;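 further: 0% = acetylcholine EC80 with DMSO and 100% = DMSO without agonist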
CHRM5 agonist = agonists of human muscarinic M5 receptor (CHRM5); CHO-K1 hM5 cells, Fluo-8 calcium fluorescence; 0% DMSO wells, 100% maximal acetylcholine response; 0.19% of 360,000 active; activation, % at 3 µM; P08912;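 active means activation above the run's mean over test compounds plus 3 SD, cut at about 23% in these data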;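 further: signal is peak over basal fluorescence ratio across the kinetic read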
M4 antag = blocks acetylcholine activation of human M4 receptor; P08173; CHO-hM4 cells, ACh EC80, Fluo-8 calcium fluorescence; inhibition, % at 3 µM; 0.73% of 360,000 active; AID 624125;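 active means inhibition above its plate's cutoff, the mean inhibition of sample wells plus 3 SD, cut at about 27% in these data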;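 further: 0% = acetylcholine EC80 with DMSO and 100% = DMSO without agonist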
M4 PAM = positive allosteric modulators of human muscarinic M4 receptor. P08173. CHO-K1 hM4/Gqi5, Fluo-8 calcium fluorescence, ACh EC20; 0% = ACh EC20, 100% = maximal ACh. activation, % at 3 µM. 0.4% of 360,000 active. AID 624126;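 active means activation above its plate's cutoff, the mean activation of sample wells plus 3 SD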
CHRM4 agonist = CHRM4 agonism in calcium assay. CHO-K1 hM4/Gqi5, Fluo-8 calcium fluorescence; vehicle 0%, full acetylcholine response 100%. activation, % at 3 µM. 0.14% of 360,000 active. AID 624127;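 active means activation above the run mean over all test wells plus 3 SD, cut at about 32% in these data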;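 further: peak over basal fluorescence ratio per well then scaled between controls; 0% = DMSO wells and 100% = acetylcholine at EC100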
* marks the source's active call; other numbers are inactive results.

SMILES	CHRM5 PAM	M5 antag	CHRM5 agonist	M4 antag	M4 PAM	CHRM4 agonist
Cc1cc(C)c(C#N)c(SCC(=O)c2ccccc2)n1	-7	8	-7	-4	26*	3
COc1ccc(/C=N/NC(=O)CCn2cnc(-c3ccccc3)c2-c2ccccc2)cc1	-2	-3	1	85*	7	0
CN1CCC(OC(c2ccccc2)c2ccccc2)CC1	-19	96*	-2	80*	-17	1
C[N+](C)(C)CCNC(=O)c1ccccc1	9	-17	-2	-7	23*	1
O=C(CN1CCCCC1)NC(=O)NC1CCCCC1	-17	55*	-5	12	0	1
O=C(C1CCCC1)N1CCCC(Nc2ccc(F)cc2)C1 (stereo unspecified)	-2	1	-2	7	-4	0
CSc1ccc(CCNC(=O)Cn2ncc3c([nH]c4ccccc43)c2=O)cc1	-3	19	-4	16	15*	2
Nc1ccc(-c2c3ccc(=O)cc-3oc3cc(O)ccc23)c(C(=O)O)c1	-44	42*	270*	26	-20	426*
CCC(=O)N1CCC1(C)C(=O)Nc1ncc(C)s1 (stereo unspecified)	0	10	3	-13	19*	1
COc1ccc(CCN2CCC(CN3C(=S)NC[C@@H]3CC(C)C)CC2)cc1OC	1	-1	-4	20	-13	0
COc1ccccc1NC(=O)c1cc(S(=O)(=O)N2CCCCCC2)ccc1F	24*	15	1	-9	30*	34*
COc1ccc(N2C(=O)Cc3c2nc(N)c(C#N)c3N)cc1	6	-2	5	28*	10	2
Cc1ccc(S(=O)(=O)Oc2ccc(C)cc2/C=N/N=C2\NC(=O)C(C)S2)cc1 (stereo unspecified)	18*	-14	-9	7	3	0
CC(=O)c1c(N2CCCCC2)nc(=S)n(Cc2ccccc2)c1C	-1	-1	-6	7	-10	1
CNC(=O)N1c2ccccc2CCc2ccccc21	3	0	-1	-2	-3	0
CCC1(c2ccc(F)cc2)NC(=O)N(CC(=O)N2c3ccccc3CC2C)C1=O (stereo unspecified)	1	0	29*	-6	1	18
Cc1cccc2sc(NC(=O)C3CCN(S(=O)(=O)c4cc([N+](=O)[O-])ccc4Cl)CC3)nc12	-11	20	4	29*	-24	11
CCN(CCCNC(=O)CC(C(=O)N1CCc2ccccc21)n1ccnc1)c1cccc(C)c1 (stereo unspecified)	0	-1	-1	0	3	-2
O=C(CN1CCCCC1)N1c2ccccc2Oc2ccccc21	-22	23	-8	37*	-20	1
Cc1ccc(Oc2ncccc2CO)cc1	6	-15	0	-4	26*	2
CC[N+](C)(CC)CCOC(=O)C1c2ccccc2Oc2ccccc21	-18	99*	-2	99*	-17	1
COc1cccc(CN(C)S(=O)(=O)c2c(C)noc2C)c1OC	0	-5	0	-4	-3	0
COc1ccc(/C=C/C(=O)Nc2ccccc2C(F)(F)F)cc1	1	-8	-5	-10	21*	1
CCOC(=O)/C=c1/s/c(=C/c2ccc3cc(OC)ccc3c2)c(=O)n1CC(=O)NCc1ccc2c(c1)OCO2	-6	38*	39*	-4	1	2
CCOC(=O)C(C)c1nn(C)c(=O)c2ccccc12 (stereo unspecified)	-18	7	-10	3	-6	5
SMILES	CHRM5 PAM	M5 antag	CHRM5 agonist	M4 antag	M4 PAM	CHRM4 agonist
O=C(Cn1ncc2c([nH]c3ccccc32)c1=O)NCCc1ccc(Cl)cc1	-5	8	-1	4	-3	1
CS(=O)(=O)N(Cc1ccc(C(=O)NN=C2CCCCCC2)cc1)c1ccccc1	25*	13	2	-2	9	0
O=C(Cc1ccc(Cl)cc1)NCC(=O)N1CCCCCC1	5	7	-1	-8	-1	1
N#C/C(=C\c1ccc(N2CCOCC2)o1)C(=O)Nc1ccc(O)cc1	-10	13	24*	-3	-5	10
CN(C)CC/C=C1\c2ccc(F)cc2Sc2cc(F)c(Cl)cc21	-32	99*	-18	99*	-18	14
O=C(c1cc(Cl)cc(Cl)c1)N1CCC2CC1c1cc(N3CCCCC3)ccc12 (stereo unspecified)	-18	13	-3	27*	-12	-2
CC(C)(C)c1nnc(NC(=O)Nc2ccc(Cl)cc2)s1	-5	14	3	-1	-8	1
C1=C(CCNc2ncnc3c2[nH]c2ccccc23)CCCC1	-14	32*	8	32*	-13	14
CC(C)c1cccc(C(C)C)c1NC(=O)c1ccccc1	-4	11	-1	-4	7	0
Cc1cc(N(C)N)nc(NC(=O)NS(=O)(=O)c2ccccc2Cl)n1	-1	1	-1	-3	2	0
Cc1cc(C)cc(OCC(=O)OCC(=O)NC2CCCCCCC2)c1	10	-9	-5	-4	4	-1
C=CCN1CCN(C(=O)c2cc3c(s2)CCC(CC)C3)CC1 (stereo unspecified)	-3	8	-4	13	-6	1
COC(=O)c1ccccc1NC(=O)CSc1nc(O)c(-c2ccccc2)c(=O)[nH]1	3	4	-2	-5	3	0
OC1CCN(Cc2ccc(OCc3ccccc3)cc2)CC1	3	-1	-5	11	-10	2
CC1Cc2cc(S(=O)(=O)N3CCC(C(=O)N4CCN(c5ccccc5F)CC4)CC3)ccc2N1C(=O)C1CC1 (stereo unspecified)	-11	30*	2	37*	-11	15
COCCCn1c(SCC(=O)NC(C)C)nnc1-c1ccccc1	19*	-15	-1	2	8	1
O=C1C=C(/C=C/C2C=CC=CC2)C[C@@H](c2ccc(Cl)cc2)C1 (stereo partly specified)	3	14	-2	15	-4	0
Cc1noc(NS(=O)(=O)c2ccc(NC(=O)/C=C/c3ccc(Br)cc3)cc2)c1C	16	-22	2	-6	16*	0
CCOC(=O)[C@]12CCCC=C1N(CCC1=CCCCC1)C(=O)[C@H](CC(=O)NCC13CC4CC(CC(C4)C1)C3)C2	-4	3	-1	0	-8	-1
CCN(c1ccccc1)S(=O)(=O)c1ccc(C(=O)NC2CCN(Cc3ccccc3)CC2)cc1	-43	22	0	46*	-12	25
